# Experimental data as given in ChEMBL document CHEMBL1129341, “New neplanocin analogues. 6. Synthesis and potent antiviral activity of 6'-homoneplanocin A1” (J Med Chem, 1996).
# What was measured:
# [1] = test system: Vero; experiment: Cytotoxic activity against forest virus in Vero Cells; type: functional; details: Chlorocebus sabaeus
# Method in brief: (§1)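 Antiviral screen in cell culture (HeLa, HEL, E6SM or Vero, per line). IC50 is the concentration that reduces virus-induced cytopathogenicity by 50%.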
# [2] = test system: E6SM; experiment: Cytotoxic activity against cell morphology in E6SM Cells; type: functional; details: Homo sapiens
# Method in brief: (§2)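 Host cells under the conditions of the antiviral assays (E6SM, HeLa or Vero, per line). Cytotoxic concentration is the one causing microscopic alteration of normal cell morphology in about 50% of cells.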
# [3] = test system: Vero; experiment: Cytotoxic activity against Junin virus in Vero Cells; type: functional; details: Chlorocebus sabaeus; method in brief: as §1
# [4] = test system: Vero; experiment: Cytotoxic activity against Reo-1 virus in Vero Cells; type: functional; details: Chlorocebus sabaeus
# [5] = test system: HeLa; experiment: Cytotoxic activity against Coxsackie B4 virus in HeLa Cells; type: functional; details: Homo sapiens
# [6] = test system: HEL; experiment: Cytotoxic activity against VZV (YS) virus in HEL Cells; type: functional; details: Homo sapiens
# [7] = test system: E6SM; experiment: Cytotoxic activity against HSV-2 (G) virus in E6SM Cells; type: functional; details: Homo sapiens
# [8] = test system: HeLa; experiment: Cytotoxic activity against VZV virus in HeLa Cells; type: functional; details: Homo sapiens
# [9] = test system: E6SM; experiment: Cytotoxic activity against HSV-1(KOS) virus in E6SM Cells; type: functional; details: Homo sapiens; method in brief: as §1
# [10] = test system: HeLa; experiment: Cytotoxic activity against Polio-1 virus in HeLa Cells; type: functional; details: Homo sapiens; method in brief: as §1
# [11] = test system: Vero; experiment: Cytotoxic activity against Tacaribe virus in Vero Cells; type: functional; details: Chlorocebus sabaeus; method in brief: as §1
# [12] = test system: HEL; experiment: Cytotoxic activity against TK-VZV (YS/R) virus in HEL Cells; type: functional; details: Homo sapiens
# [13] = test system: E6SM; experiment: Cytotoxic activity against vaccinia virus in E6SM Cells; type: functional; details: Homo sapiens; method in brief: as §1
# [14] = test system: HEL; experiment: Cytotoxic activity against cell growth in HEL Cells; type: functional; details: Homo sapiens
# Method in brief: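 HEL cell cultures. CC50 is the concentration that reduces cell growth by 50%.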
# [15] = test system: HEL; experiment: Cytotoxic activity against TK-VZV (07/1) virus in HEL Cells; type: functional; details: Homo sapiens
# [16] = test system: Vero; experiment: Cytotoxic activity towards viable cells in Vero cells; type: functional; details: Chlorocebus sabaeus
# Method in brief: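 Vero cells. CC50 is the concentration that reduces the number of viable cells by 50%.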
# [17] = test system: HEL; experiment: Cytotoxic activity against HCMV (AD-169) virus in HEL Cells; type: functional; details: Homo sapiens
# [18] = test system: Vero; experiment: Cytotoxic activity against Sindbis virus in Vero Cells; type: functional; details: Chlorocebus sabaeus
# [19] = test system: E6SM; experiment: Cytotoxic activity against TK-HSV-1 (B2006) virus in E6SM Cells; type: functional; details: Homo sapiens
# [20] = test system: E6SM; experiment: Cytotoxic activity against VSV virus in E6SM Cells; type: functional; details: Homo sapiens; method in brief: as §1
# [21] = test system: Vero; experiment: Inhibitory activity against virus plaque formation (PV-3) in Vero cells; type: functional, cell-based; details: Chlorocebus sabaeus
# Method in brief: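 Poliovirus type 3 in Vero cells. IC50 is the concentration that reduces virus plaque formation by 50%.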
# [22] = test system: HeLa; experiment: Cytotoxic activity against cell morphology in HeLa Cells; type: functional; details: Homo sapiens; method in brief: as §2
# [23] = test system: Vero; experiment: Cytotoxic activity against cell morphology in Vero Cells; type: functional; details: Chlorocebus sabaeus; method in brief: as §2
# [24] = test system: HEL; experiment: Cytotoxic activity against VZV (OKA) virus in HEL Cells; type: functional; details: Homo sapiens; method in brief: as §1
# [25] = test system: HEL; experiment: Cytotoxic activity against HCMV(Davis) virus in HEL Cells; type: functional; details: Homo sapiens
# [26] = test system: Vero; experiment: Cytotoxic activity against PV-3 virus in Vero Cells; type: functional; details: Chlorocebus sabaeus
# [27] = test system: Vero; experiment: Inhibitory activity against virus-induced cytopathogenicity (VSV)in Vero cells; type: functional, cell-based; details: Chlorocebus sabaeus
# Method in brief: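 Vesicular stomatitis virus in Vero cells. IC50 is the concentration that reduces virus-induced cytopathogenicity by 50%.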
# [28] = Inhibitory activity against S-adenosyl-L-homocysteine hydrolase from rabbit erythrocytes
Structure (SMILES),CC50 [1],CC50 [2],CC50 [3],CC50 [4],CC50 [5],CC50 [6],CC50 [7],CC50 [8],CC50 [9],CC50 [10],CC50 [11],CC50 [12],CC50 [13],CC50 [14],CC50 [15],CC50 [16],CC50 [17],CC50 [18],IC50 [21],IC50 [27],further results
Nc1ncnc2c1ncn2[C@@H]1C=C(CCO)[C@@H](O)[C@H]1O,> 400 µg/mL,> 400 µg/mL,5 µg/mL,70 µg/mL,> 200 µg/mL,> 50 µg/mL,> 400 µg/mL,0.7 µg/mL,> 400 µg/mL,> 200 µg/mL,20 µg/mL,> 50 µg/mL,0.1 µg/mL,> 50 µg/mL,> 50 µg/mL,> 500 µg/mL,0.15 µg/mL,> 400 µg/mL,0.35 µg/mL,1 µg/mL,CC50 [19]: > 400 µg/mL; CC50 [20]: 1 µg/mL; CC50 [22]: > 400 µg/mL; CC50 [23]: > 400 µg/mL; CC50 [24]: > 50 µg/mL; CC50 [25]: 0.5 µg/mL; CC50 [26]: 2 µg/mL
Nc1nc(O)c2ncn([C@@H]3C=C(CCO)[C@@H](O)[C@H]3O)c2n1,–,–,–,–,–,–,–,–,–,–,–,–,–,–,–,> 500 µg/mL,–,–,> 25 µg/mL,> 500 µg/mL,–
Nc1nccc2c1ncn2[C@@H]1C=C(CCO)[C@@H](O)[C@H]1O,–,–,–,–,–,–,–,–,–,–,–,–,–,–,–,> 500 µg/mL,–,–,> 25 µg/mL,3.9 µg/mL,–
Cc1cn([C@@H]2C=C(CCO)[C@@H](O)[C@H]2O)c(=O)[nH]c1=O,–,–,–,–,–,–,–,–,–,–,–,–,–,–,–,> 500 µg/mL,–,–,> 25 µg/mL,> 500 µg/mL,–
Nc1ccn([C@@H]2C=C(CCO)[C@@H](O)[C@H]2O)c(=O)n1,–,–,–,–,–,–,–,–,–,–,–,–,–,–,–,> 500 µg/mL,–,–,> 25 µg/mL,> 500 µg/mL,–
Nc1ncnc2c1ncn2[C@@H]1C=C(CO)[C@@H](O)[C@H]1O [NEOPLANOCIN A],> 10 µg/mL,70 µg/mL,0.5 µg/mL,4 µg/mL,> 40 µg/mL,9 µg/mL,> 70 µg/mL,2 µg/mL,> 70 µg/mL,> 40 µg/mL,2 µg/mL,7 µg/mL,0.7 µg/mL,> 20 µg/mL,10 µg/mL,152 µg/mL,0.3 µg/mL,> 10 µg/mL,0.74 µg/mL,1 µg/mL,IC50 [28]: 0.004 µg/mL; CC50 [19]: 40 µg/mL; CC50 [20]: 7 µg/mL; CC50 [22]: > 40 µg/mL; CC50 [23]: > 10 µg/mL; CC50 [24]: 15 µg/mL; CC50 [25]: 0.4 µg/mL; CC50 [26]: 2 µg/mL
